# Published values collected from several papers.
# Each line is one published result; the experiments were not run side by side.
# TYK2: Non-receptor tyrosine-protein kinase TYK2 (TYK2, Homo sapiens, UniProt P29597)
# TYK2 JH2: Non-receptor tyrosine-protein kinase TYK2, JH2 (TYK2, Homo sapiens, UniProt P29597)
# TYK2 JH1: Non-receptor tyrosine-protein kinase TYK2, JH1 (TYK2, Homo sapiens, UniProt P29597)
SMILES,target,effect on,action,method,tested at,endpoint,value
Cc1sc(C(=O)NC2COC2)cc1-n1cc(NC(=O)Nc2c(F)cccc2Cl)cn1,TYK2,enzyme activity,inhibitor,,10 µM,remaining activity,114%
Cc1cc(NC(=O)c2cccc3cc(-c4cccc5[nH]nc(N)c45)ccc23)ccc1F,TYK2,enzyme activity,inhibitor,,0.1 µM,activity vs control,94%
C[C@H]1CCN(c2nccc(-c3cnn4ncccc34)n2)C1,TYK2,binding,,,1 µM,remaining binding,51%
CCC(=N\O)/C(C)=C/c1ccc(F)cc1,TYK2 JH2,cell-free assay,,competition with immobilised ligand,1 µM,remaining binding,73%
O=C1Nc2ccc(Cl)cc2C1=Cc1cc(Cl)c(O)c(Cl)c1,TYK2,cell-free assay,,,0.5 µM,remaining signal,26.9%
CCOC(=O)c1cc2cc(-c3cc(C(=O)NCc4ccc(C(=O)O)cc4)nn3C)ccc2[nH]1,TYK2 JH1,cell-free assay,,competition with immobilised ligand,0.1 µM,remaining binding,90%
O=C(CSc1nc2nccnc2c(=O)n1CCc1ccccc1)Nc1nccs1,TYK2,enzyme activity,inhibitor,,10 µM,inhibition,5%
COc1cc2ncnc(Nc3ccc(Oc4ccccc4)cc3C)c2cc1OC,TYK2,enzyme activity,inhibitor,,1 µM,inhibition,7%
Cc1ccc(C(=O)NCc2ccsc2)cc1C#Cc1cn(C(C)C)c2ncnc(N)c12,TYK2,enzyme activity,inhibitor,,1 µM,activity vs control,49%
Cc1ccc(NC(=O)c2ccc(C)c(C(F)(F)F)c2)cc1C#Cc1nn(C2CCC(O)CC2)c2ncnc(N)c12 (stereo not shown),TYK2,cell-free assay,,,10 µM,remaining signal,36%
c1ccc(N2CCN(Cc3nc4ccccc4[nH]3)CC2)nc1,TYK2 JH2,binding,,competition with immobilised ligand,1 µM,remaining binding,100%
F[C@@H]1CCN(c2nccc(-c3cnn4ncccc34)n2)C1,TYK2 JH1,cell-free assay,,competition with immobilised ligand,1 µM,remaining binding,100%
O=C(Nc1cnn(-c2csc(C(=O)NC3COC3)c2)c1)Nc1ccccc1Cl,TYK2,enzyme activity,inhibitor,,5 µM,remaining activity,95.9%
CN([C@@H]1CCc2c(CC(=O)O)c3ccccc3n2C1)S(=O)(=O)c1ccc(F)cc1,TYK2 JH1,cell-free assay,,competition with immobilised ligand,1 µM,remaining binding,100%
CC1CCCN1c1nccc(-c2cnn3ncccc23)n1 (stereo not shown),TYK2,binding,,,1 µM,remaining binding,87%
CC/C(=N\NC(=O)NCc1cccc(O)c1)c1ccc(O)c(C)c1O,TYK2,enzyme activity,inhibitor,,0.1 µM,inhibition,7.2%
CS(=O)(=O)NCC[C@H](NC(=O)c1cncc2c1cnn2-c1ccc(F)cc1)c1ccnc(S(C)(=O)=O)c1,TYK2 JH1,cell-free assay,,competition with immobilised ligand,1 µM,remaining binding,100%
N[C@@H]1CCN(c2nccc(-c3cnn4ncccc34)n2)C1,TYK2,binding,,,1 µM,remaining binding,100%
Nc1ncnc2occ(-c3ccc(NC(=O)Nc4cc(C(F)(F)F)ccc4F)cc3)c12,TYK2 JH1,cell-free assay,inhibitor,,20 µM,remaining signal,55%
CN(c1nccc(-c2cnn3ncccc23)n1)C1CC1,TYK2 JH1,cell-free assay,,,1 µM,remaining signal,100%
CC(C)(C)c1nc(-c2cccc(NS(=O)(=O)c3c(F)cccc3F)c2F)c(-c2ccnc(N)n2)s1,TYK2,enzyme activity,inhibitor,radiometric,1 µM,remaining activity,96%
O=c1nc(-c2ccccn2)sc2ccccc12,TYK2 JH2,binding,,competition with immobilised ligand,1 µM,remaining binding,98%
CN1CC(Oc2cnc(C#N)cc2-c2ccn3nc(NC(=O)C4CC4)cc3c2)C1,TYK2,enzyme activity,inhibitor,,1 µM,inhibition,-10%
CCC(=O)N[C@@H]1CC[C@H](C(=O)N(C)c2ccc(-c3nc4ccccc4o3)cc2)C1,TYK2 JH2,cell-free assay,,competition with immobilised ligand,1 µM,remaining binding,100%
CCN(CC)CCNC(=O)c1c(C)[nH]c(/C=C2\C(=O)Nc3ccc(F)cc32)c1C,TYK2,cell-free assay,,,0.5 µM,remaining signal,52.6%
Cn1nc(C(=O)NCc2ccc(C(=O)O)cc2)cc1-c1ccc2[nH]ccc2c1,TYK2 JH2,cell-free assay,,competition with immobilised ligand,0.1 µM,remaining binding,94%
CN(C)c1nccc(-c2cnc3ncccn23)n1,TYK2 JH1,cell-free assay,,competition with immobilised ligand,1 µM,remaining binding,83%
O=C1NC(=O)c2cc(Nc3ccc(F)cc3)c(Nc3ccc(F)cc3)cc21,TYK2,cell-free assay,,,0.5 µM,remaining signal,80.6%
